Experiment: Inhibition of Trypanosoma vivax IAG-NH expressed in Escherichia coli WK6 cells
Outline: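 Recombinant N-terminal His6-tagged enzyme, purified by Ni-NTA affinity and Superdex-200 gel filtration, concentration per monomer from ε280 47752 M-1cm-1. […] Initial rates fitted to competitive inhibition equation.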

Point of comparison: `OC[C@@H]1[C@@H](O)[C@@H](O)CN1Cc1ccc(-n2cccn2)cc1`, Ki 1200 nM. Against it:
- OC[C@@H]1[C@@H](O)[C@@H](O)CN1Cc1nccc2ccccc12 — 1.6-fold lower, 750 nM
- COc1cccc2c(CN3C[C@H](O)[C@H](O)[C@H]3CO)c[nH]c12 — 1.9-fold higher, 2300 nM
- OC[C@@H]1[C@@H](O)[C@@H](O)CN1Cc1ccc(I)cc1 — 3.6-fold higher, 4300 nM
- Nc1ncccc1CN1C[C@H](O)[C@H](O)[C@H]1CO — 100-fold higher, 120000 nM
- OC[C@@H]1[C@@H](O)[C@@H](O)CN1Cc1ccc2cccnc2c1 — 1.7-fold lower, 720 nM
- OC[C@@H]1[C@@H](O)[C@@H](O)CN1Cc1ccc(-n2cccc2)cc1 — within 1.5-fold, 1000 nM
- OC[C@@H]1[C@@H](O)[C@@H](O)CN1Cc1ccnc2ccccc12 — 24-fold higher, 29000 nM
- OC[C@@H]1[C@@H](O)[C@@H](O)CN1Cc1cccc2cccnc12 — 110-fold lower, 10.8 nM
- O=[N+]([O-])c1ccc(CN2C[C@H](O)[C@H](O)[C@H]2CO)cc1 — 6.2-fold higher, 7500 nM
- Cn1nnc2cc(CN3C[C@H](O)[C@H](O)[C@H]3CO)ccc21 — 1.7-fold lower, 720 nM
- COc1ccc(CN2C[C@H](O)[C@H](O)[C@H]2CO)cn1 — 27-fold higher, 32000 nM
- OC[C@@H]1[C@@H](O)[C@@H](O)CN1Cc1ccccc1 — 49-fold higher, 59000 nM
- N#Cc1cccc(CN2C[C@H](O)[C@H](O)[C@H]2CO)c1 — 3.2-fold higher, 3800 nM
- Cn1c(CN2C[C@H](O)[C@H](O)[C@H]2CO)nc2ccccc21 — 1.8-fold higher, 2100 nM
- OC[C@@H]1[C@@H](O)[C@@H](O)CN1Cc1c[nH]c2ccccc12 — 10-fold higher, 12000 nM
- Cc1nn(-c2ccccc2)nc1CN1C[C@H](O)[C@H](O)[C@H]1CO — 19-fold lower, 63 nM
- Nc1ncnc2c(CN3C[C@H](O)[C@H](O)[C@H]3CO)c[nH]c12 — 290-fold lower, 4.1 nM
- OC[C@@H]1[C@@H](O)[C@@H](O)CN1Cc1ccncc1 — 17-fold higher, 20000 nM
- OC[C@@H]1[C@@H](O)[C@@H](O)CN1Cc1ccc2ccccc2c1 — 1.7-fold higher, 2000 nM
- Cc1nc(-c2ccccc2)ncc1CN1C[C@H](O)[C@H](O)[C@H]1CO — 36-fold higher, 43000 nM
- OC[C@@H]1[C@@H](O)[C@@H](O)CN1Cc1cccc(-n2cccc2)c1 — 2.8-fold higher, 3400 nM
- OC[C@@H]1[C@@H](O)[C@@H](O)CN1Cc1cnc2ccccc2c1 — 17-fold higher, 20000 nM
- OC[C@@H]1[C@@H](O)[C@@H](O)CN1Cc1ccc(-n2cncn2)cc1 — the same, 1200 nM
- OC[C@@H]1[C@@H](O)[C@@H](O)CN1Cc1c[nH]c2c(O)ncnc12 — 270-fold lower, 4.4 nM
- N#Cc1ccc(CN2C[C@H](O)[C@H](O)[C@H]2CO)cc1 — 22-fold higher, 26000 nM
- OC[C@@H]1[C@@H](O)[C@@H](O)CN1Cc1ccc2cccc(O)c2n1 — within 1.5-fold, 1000 nM
- O=[N+]([O-])c1cccc(CN2C[C@H](O)[C@H](O)[C@H]2CO)c1 — 19-fold higher, 23000 nM
- OC[C@@H]1[C@@H](O)[C@@H](O)CN1Cc1ccc2ccccc2n1 — 6.7-fold lower, 180 nM

Source: ChEMBL document CHEMBL1155058, “N-Arylmethyl substituted iminoribitol derivatives as inhibitors of a purine specific nucleoside hydrolase” (Bioorg Med Chem, 2008)
